Active and inactive are the calls of the source. No cut-off for these calls is given here.

The record followed here is ChEMBL document CHEMBL1926519, “B-Ring-modified and/or 5-demethylated nobiletin congeners: inhibitory activity against pro-MMP-9 production” (Bioorg Med Chem, 2011).

Data set [1] is described as follows: Cytotoxicity against human SRA 01/04 cells at 64 uM after 24 hrs by LDH release assay. The data set is classed as cell-based. The procedure, abridged: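 SRA01/04 lens epithelial cells seeded at 5,000/well, after 15–18 h washed with serum-free medium and exposed 24 h to test sample, final 64 lmol/L from DMSO stock. LDH in supernatant read at 570 nm. Percent specific release = (S−N)/(P−N)×100, P being 0.2% Tween-20 lysis and N cell- and serum-free medium. Triplicate means.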
For orientation: LDH leaks from cells whose membrane has failed.

Data set [2] is described as follows: Inhibition of TNFalpha-stimulated pro MMP9 production in human SRA 01/04 cells after 24 hrs by SDS-PAGE based gelatin zymography assay. The data set is classed as functional, cell-based. The gist of the method:
(§1)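 Confluent SRA01/04 cells (DMEM, 20% heat-inactivated FBS, 37 °C, 5% CO2) treated 24 h with test sample at 0.25, 1, 4, 16, 64 µM plus PMA 10 nM or TNF-a 10 ng/mL. Media run on 10% SDS–PAGE with 0.6 mg/mL gelatin, incubated at 37 °C in Tris–HCl pH 7.5/CaCl2/ZnCl2, Coomassie-stained. Pro-MMP-9 bands quantified densitometrically, giving IC50, triplicate means.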

The nature of data set [3]: Ratio of IC50 for PMA-stimulated pro MMP9 production in human SRA 01/04 cells to IC50 for TNFalpha-stimulated pro MMP9 production in human SRA 01/04 cells. The data set is classed as functional.
A short description of data set [4]: Inhibition of PMA-stimulated pro MMP9 production in human SRA 01/04 cells after 24 hrs by SDS-PAGE based gelatin zymography assay. The class given is functional, cell-based. The gist of the method:
as §1

The species named for another data set is Homo sapiens. Kind of data set: Inhibition of PMA-stimulated pro MMP9 production in human SRA 01/04 cells at 64 uM after 24 hrs by SDS-PAGE based gelatin zymography assay. The class given is functional, cell-based.

In the case of `COc1c(OC)c(OC)c2c(=O)cc(-c3cccc(OCc4ccccc4)c3)oc2c1OC`, the Activity entry in data set [1] is listed as “Toxic”.

Usually IC50 stands for the concentration that gives 50% inhibition. Low values mean greater potency in that assay, high ones weaker potency in that assay. As for `COc1ccc(-c2cc(=O)c3c(O)c(OC)c(OC)c(OC)c3o2)cc1OC` [5-DEMETHYLNOBILETIN], the Activity entry in data set [1] is reported as “Non-toxic”. Besides, the IC50 in data set [2] amounted to 42.4 µM; in data set [4], 3 µM. For the same compound, the Ratio IC50 in data set [3] worked out at 14. For the same compound, in the data set filed under Homo sapiens, the inhibition result was “inactive”.

Consider `COc1c(OC)c(OC)c2c(=O)cc(-c3ccc(OCc4ccccc4)cc3)oc2c1OC`, for which, in data set [1], the Activity result is “Toxic”.

As for `COc1ccc(-c2cc(=O)c3c(O)c(OC)c(OC)c(OC)c3o2)cc1O`, the Activity result in data set [1] is recorded as “Non-toxic”. For the same compound, the figures for the IC50 in data set [2] and in data set [4] were 29.6 µM and 1.5 µM, respectively. Also, in the data set filed under Homo sapiens, the inhibition result was “inactive”.

For `COc1c(OC)c(OC)c2c(=O)cc(-c3ccccc3O)oc2c1OC`, the Activity result in data set [1] is listed as “Non-toxic”. Further, the figures for the IC50 in data set [2] and in data set [4] were 68 µM and 0.4 µM, respectively. Also, in data set [3], the “Ratio IC50” value was 170.

Turning to `COc1ccc(-c2cc(=O)c3c(OC)c(OC)c(OC)c(OC)c3o2)cc1` [TANGERETIN], in data set [1], the Activity result is given as “Non-toxic”. Besides, the concentration for half-maximal inhibition (IC50) in data set [2] was determined as 33.2 µM; in data set [4], 6.8 µM.

With `COc1cc(-c2cc(=O)c3c(O)c(OC)c(OC)c(OC)c3o2)ccc1O`, the Activity entry in data set [1] was “Non-toxic”. Moreover, the results for the half-maximal inhibitory concentration (IC50) in data set [2] and in data set [4] were 10.6 µM and 0.7 µM, respectively. Also, the Ratio IC50 in data set [3] was 15.

Regarding `COc1cccc(-c2cc(=O)c3c(OC)c(OC)c(OC)c(OC)c3o2)c1`, in data set [1], the Activity result is given as “Non-toxic”. Besides, the results for the IC50 in data set [2] and in data set [4] were 15.5 µM and 5.5 µM, respectively.

`COc1c(OC)c(OC)c2c(=O)cc(-c3cc(O)cc(O)c3)oc2c1OC`: the Activity result in data set [1] was “Non-toxic”. For the same compound, the IC50 in data set [2] worked out at 24 µM; in data set [4], 8.1 µM.

Turning to `COc1c(OC)c(OC)c2c(=O)cc(-c3cccc(O)c3)oc2c1OC`, in data set [1], the Activity entry is “Non-toxic”. In addition, the IC50 was 23.5 µM in data set [2] and 2.5 µM in data set [4]. The inhibition result in the data set filed under Homo sapiens is “inactive”.

As to `COc1ccccc1-c1cc(=O)c2c(OC)c(OC)c(OC)c(OC)c2o1`, in data set [1], the Activity result is listed as “Non-toxic”. Besides, the values for the half-inhibitory concentration (IC50) in data set [2] and in data set [4] were 24 µM and 13.7 µM, respectively.

On to `COc1cc(OC)cc(-c2cc(=O)c3c(OC)c(OC)c(OC)c(OC)c3o2)c1`, for which the Activity result in data set [1] is “Non-toxic”. For the same compound, the IC50 in data set [2] was 25.8 µM; in data set [4], 12 µM.

Consider `COc1c(OC)c(OC)c2c(=O)cc(-c3ccc(O)cc3)oc2c1OC`, for which the Activity result in data set [1] is recorded as “Non-toxic”. The results for the IC50 in data set [2] and in data set [4] were 14.3 µM and 2.6 µM, respectively.

For `COc1c(OC)c(O)c2c(=O)cc(-c3ccc(O)cc3)oc2c1OC` [XANTHOMICROL], the Activity result in data set [1] is reported as “Non-toxic”. Also, the IC50 was 22.3 µM in data set [2] and 3.5 µM in data set [4]. The “Ratio IC50” value in data set [3] is on record as 6.
